Experimental data from the M2OR odorant receptor database.

How the values were obtained:
Conditions in all cases: stereoisomer not certain
[1] = target: T1, UniProt Q7TRX0
T1 sequence (whole entry): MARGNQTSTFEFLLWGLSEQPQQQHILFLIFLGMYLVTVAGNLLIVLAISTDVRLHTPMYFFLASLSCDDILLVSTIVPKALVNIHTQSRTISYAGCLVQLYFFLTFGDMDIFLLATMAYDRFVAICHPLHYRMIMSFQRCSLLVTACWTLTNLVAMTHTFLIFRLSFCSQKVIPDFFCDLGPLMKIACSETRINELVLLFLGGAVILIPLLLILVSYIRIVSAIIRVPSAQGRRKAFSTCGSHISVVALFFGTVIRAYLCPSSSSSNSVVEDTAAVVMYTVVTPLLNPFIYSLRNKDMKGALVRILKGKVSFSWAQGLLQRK
In short: (§1)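 Each entry records the cell line, G-protein, co-transfected protein and tags used. Methods varied with the source, often transient luciferase assays in mammalian cell lines. A receptor–molecule pair is called responsive (active) if the original authors judged its signal statistically different from baseline and non-responsive (inactive) otherwise.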

[2] = target: T2, UniProt Q8VF43
T2 sequence (whole entry): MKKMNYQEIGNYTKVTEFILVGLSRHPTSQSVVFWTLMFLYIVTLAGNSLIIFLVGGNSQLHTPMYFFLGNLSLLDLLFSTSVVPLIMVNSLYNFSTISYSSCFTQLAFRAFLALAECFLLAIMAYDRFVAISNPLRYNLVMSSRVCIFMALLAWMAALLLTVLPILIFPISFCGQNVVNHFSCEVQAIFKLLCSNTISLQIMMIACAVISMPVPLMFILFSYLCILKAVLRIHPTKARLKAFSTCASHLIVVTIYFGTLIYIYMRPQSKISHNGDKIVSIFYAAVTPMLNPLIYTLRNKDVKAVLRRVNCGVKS
In short: as §1

[3] = target: T3, UniProt Q8VF52
T3 sequence (whole entry): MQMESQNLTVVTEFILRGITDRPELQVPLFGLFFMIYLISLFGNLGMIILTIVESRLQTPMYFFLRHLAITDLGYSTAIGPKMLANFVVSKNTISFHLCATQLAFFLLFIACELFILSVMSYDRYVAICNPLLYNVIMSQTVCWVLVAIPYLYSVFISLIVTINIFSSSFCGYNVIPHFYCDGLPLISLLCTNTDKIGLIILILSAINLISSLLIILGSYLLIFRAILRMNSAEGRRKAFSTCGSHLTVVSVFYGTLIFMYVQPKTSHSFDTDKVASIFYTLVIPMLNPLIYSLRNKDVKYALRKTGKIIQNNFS
In short: as §1

[4] = target: T4, UniProt Q8VFM8
T4 sequence (whole entry): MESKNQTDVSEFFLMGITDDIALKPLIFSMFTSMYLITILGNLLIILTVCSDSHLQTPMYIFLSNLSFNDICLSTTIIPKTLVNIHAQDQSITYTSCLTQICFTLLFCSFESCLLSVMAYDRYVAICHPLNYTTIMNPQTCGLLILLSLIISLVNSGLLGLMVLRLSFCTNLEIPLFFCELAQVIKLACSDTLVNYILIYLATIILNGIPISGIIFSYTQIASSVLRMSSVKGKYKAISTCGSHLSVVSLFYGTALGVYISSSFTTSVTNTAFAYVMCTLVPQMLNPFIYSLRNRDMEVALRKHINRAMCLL
In short: as §1

[5] = target: T5, UniProt Q8VFP5
T5 sequence (whole entry): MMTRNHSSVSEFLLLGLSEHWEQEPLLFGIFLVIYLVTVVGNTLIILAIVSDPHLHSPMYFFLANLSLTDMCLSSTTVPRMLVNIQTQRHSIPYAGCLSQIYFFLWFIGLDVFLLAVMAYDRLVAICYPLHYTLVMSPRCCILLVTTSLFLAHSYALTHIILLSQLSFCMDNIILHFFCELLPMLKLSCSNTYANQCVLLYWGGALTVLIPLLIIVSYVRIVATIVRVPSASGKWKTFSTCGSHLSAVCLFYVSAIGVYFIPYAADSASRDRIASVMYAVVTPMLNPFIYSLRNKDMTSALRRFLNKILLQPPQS
In short: as §1

[6] = target: T6, UniProt Q8VG01
T6 sequence (whole entry): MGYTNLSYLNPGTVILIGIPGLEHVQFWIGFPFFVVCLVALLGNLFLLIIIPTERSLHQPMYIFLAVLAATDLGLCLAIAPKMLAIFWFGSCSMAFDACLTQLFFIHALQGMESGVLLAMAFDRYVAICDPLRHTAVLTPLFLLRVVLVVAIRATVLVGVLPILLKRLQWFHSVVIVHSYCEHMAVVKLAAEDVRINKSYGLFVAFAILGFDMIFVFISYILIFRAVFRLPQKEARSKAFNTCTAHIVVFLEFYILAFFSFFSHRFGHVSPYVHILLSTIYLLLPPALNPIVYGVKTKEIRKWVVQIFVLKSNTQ
In short: as §1

[7] = target: T7, UniProt Q8VG27
T7 sequence (whole entry): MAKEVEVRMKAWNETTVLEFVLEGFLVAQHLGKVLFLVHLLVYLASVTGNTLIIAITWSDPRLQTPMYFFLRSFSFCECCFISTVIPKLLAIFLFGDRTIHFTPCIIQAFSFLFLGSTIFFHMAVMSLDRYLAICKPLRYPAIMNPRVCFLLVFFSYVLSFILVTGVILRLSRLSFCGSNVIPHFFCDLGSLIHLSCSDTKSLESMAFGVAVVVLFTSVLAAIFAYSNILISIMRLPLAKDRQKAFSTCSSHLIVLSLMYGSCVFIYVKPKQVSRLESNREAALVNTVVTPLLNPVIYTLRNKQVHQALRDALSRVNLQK
In short: as §1

[8] = target: T8, UniProt Q7TRW1
T8 sequence (whole entry): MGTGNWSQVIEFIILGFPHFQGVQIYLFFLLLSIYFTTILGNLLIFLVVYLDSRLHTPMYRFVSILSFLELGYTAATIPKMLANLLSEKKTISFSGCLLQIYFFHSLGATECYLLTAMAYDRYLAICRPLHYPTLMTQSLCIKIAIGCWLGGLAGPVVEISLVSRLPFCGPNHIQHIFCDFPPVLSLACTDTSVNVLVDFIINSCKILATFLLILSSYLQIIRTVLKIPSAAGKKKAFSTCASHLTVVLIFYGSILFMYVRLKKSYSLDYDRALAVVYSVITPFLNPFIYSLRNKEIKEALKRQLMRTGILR
In short: as §1

[9] = target: T9, UniProt Q8VEU7
T9 sequence (whole entry): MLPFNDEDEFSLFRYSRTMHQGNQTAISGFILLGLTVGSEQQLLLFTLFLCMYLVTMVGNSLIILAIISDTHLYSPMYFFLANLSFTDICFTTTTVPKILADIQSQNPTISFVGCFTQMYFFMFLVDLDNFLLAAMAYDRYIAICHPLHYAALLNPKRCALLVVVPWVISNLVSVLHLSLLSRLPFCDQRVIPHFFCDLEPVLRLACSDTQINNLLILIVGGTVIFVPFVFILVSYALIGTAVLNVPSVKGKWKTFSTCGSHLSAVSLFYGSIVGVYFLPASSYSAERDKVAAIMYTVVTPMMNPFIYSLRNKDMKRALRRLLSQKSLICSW
In short: as §1

[10] = target: T10, UniProt Q8VF05
T10 sequence (whole entry): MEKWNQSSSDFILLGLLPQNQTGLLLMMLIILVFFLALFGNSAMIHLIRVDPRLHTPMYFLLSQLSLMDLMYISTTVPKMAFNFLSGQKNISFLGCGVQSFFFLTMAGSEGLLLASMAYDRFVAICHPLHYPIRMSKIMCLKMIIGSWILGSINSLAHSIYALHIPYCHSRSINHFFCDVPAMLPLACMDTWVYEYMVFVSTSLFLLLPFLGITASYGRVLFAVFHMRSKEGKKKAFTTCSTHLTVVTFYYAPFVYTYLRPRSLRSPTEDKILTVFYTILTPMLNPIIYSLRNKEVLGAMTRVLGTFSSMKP
In short: as §1

[11] = target: T11, UniProt Q8VF24
T11 sequence (whole entry): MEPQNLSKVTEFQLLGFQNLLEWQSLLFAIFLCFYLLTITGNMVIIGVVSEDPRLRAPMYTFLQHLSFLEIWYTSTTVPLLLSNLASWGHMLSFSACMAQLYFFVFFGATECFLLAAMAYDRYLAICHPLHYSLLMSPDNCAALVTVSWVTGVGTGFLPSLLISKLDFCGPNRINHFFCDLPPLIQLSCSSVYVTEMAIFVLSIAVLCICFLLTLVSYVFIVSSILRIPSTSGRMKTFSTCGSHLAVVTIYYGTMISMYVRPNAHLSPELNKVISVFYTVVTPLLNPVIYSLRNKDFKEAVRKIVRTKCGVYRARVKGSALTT
In short: as §1

[12] = target: T12, UniProt Q8VF44
T12 sequence (whole entry): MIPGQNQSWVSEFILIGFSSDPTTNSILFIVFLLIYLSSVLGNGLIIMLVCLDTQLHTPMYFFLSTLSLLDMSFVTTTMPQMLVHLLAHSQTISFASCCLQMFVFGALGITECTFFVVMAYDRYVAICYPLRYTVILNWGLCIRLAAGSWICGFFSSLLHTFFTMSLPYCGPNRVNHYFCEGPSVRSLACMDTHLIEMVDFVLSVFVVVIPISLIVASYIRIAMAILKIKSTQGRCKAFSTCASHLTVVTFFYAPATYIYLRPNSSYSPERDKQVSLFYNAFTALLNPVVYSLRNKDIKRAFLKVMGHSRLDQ
In short: as §1

[13] = target: T13, UniProt Q8VFG6
T13 sequence (whole entry): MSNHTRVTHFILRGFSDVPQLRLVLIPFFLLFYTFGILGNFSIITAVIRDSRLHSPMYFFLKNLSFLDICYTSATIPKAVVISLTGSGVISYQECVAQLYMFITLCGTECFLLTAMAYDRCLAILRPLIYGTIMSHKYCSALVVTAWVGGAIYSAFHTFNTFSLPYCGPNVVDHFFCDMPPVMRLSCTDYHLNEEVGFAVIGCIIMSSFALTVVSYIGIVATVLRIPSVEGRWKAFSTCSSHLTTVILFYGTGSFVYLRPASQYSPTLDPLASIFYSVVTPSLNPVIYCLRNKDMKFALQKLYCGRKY
In short: as §1

[14] = target: T14, UniProt Q8VFZ6
T14 sequence (whole entry): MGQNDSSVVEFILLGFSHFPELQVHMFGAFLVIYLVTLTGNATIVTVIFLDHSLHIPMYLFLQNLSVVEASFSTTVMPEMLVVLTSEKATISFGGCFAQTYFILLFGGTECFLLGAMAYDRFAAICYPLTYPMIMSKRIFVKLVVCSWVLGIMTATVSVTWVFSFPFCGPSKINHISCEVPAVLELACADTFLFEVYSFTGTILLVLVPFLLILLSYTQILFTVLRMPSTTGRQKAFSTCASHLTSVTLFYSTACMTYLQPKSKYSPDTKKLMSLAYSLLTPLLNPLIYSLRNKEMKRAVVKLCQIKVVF
In short: as §1

[15] = target: T15, UniProt Q8VG22
T15 sequence (whole entry): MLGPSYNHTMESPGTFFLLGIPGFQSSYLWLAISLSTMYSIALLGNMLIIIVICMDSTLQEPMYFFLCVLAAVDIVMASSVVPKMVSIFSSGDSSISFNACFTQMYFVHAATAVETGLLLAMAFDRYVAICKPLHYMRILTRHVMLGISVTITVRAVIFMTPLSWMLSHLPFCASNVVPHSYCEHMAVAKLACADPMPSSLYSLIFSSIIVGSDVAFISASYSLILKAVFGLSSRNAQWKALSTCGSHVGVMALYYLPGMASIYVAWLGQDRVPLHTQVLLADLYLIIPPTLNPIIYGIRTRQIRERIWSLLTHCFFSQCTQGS
In short: as §1

[16] = target: T16, UniProt Q8VG49
T16 sequence (whole entry): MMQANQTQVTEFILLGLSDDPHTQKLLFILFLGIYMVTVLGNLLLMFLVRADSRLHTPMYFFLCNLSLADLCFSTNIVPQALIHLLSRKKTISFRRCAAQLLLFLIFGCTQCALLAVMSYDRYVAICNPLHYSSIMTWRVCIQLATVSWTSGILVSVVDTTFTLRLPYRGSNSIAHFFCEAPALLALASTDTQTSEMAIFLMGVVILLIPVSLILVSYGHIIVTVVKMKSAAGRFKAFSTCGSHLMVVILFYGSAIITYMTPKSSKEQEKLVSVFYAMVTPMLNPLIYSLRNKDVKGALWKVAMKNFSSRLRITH
In short: as §1

[17] = target: UniProt Q7TRN9
In short: as §1

[18] = target: UniProt Q7TRR8
In short: as §1

[19] = target: UniProt Q8VF06
In short: as §1

[20] = target: UniProt Q8VG28
In short: as §1

Measured: odorant receptor agonist call

Sequence of UniProt Q7TRR8 (Q7TRR8 as listed by the source): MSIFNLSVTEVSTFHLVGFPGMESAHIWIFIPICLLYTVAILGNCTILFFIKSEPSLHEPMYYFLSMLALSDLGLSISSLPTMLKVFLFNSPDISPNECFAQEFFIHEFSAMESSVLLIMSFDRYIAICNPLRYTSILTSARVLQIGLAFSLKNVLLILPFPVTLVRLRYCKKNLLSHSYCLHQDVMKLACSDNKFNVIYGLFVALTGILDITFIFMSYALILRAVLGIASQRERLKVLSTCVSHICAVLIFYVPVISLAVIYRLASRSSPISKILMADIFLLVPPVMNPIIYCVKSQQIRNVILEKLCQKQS
Sequence of UniProt Q7TRN9 (Q7TRN9 as listed by the source): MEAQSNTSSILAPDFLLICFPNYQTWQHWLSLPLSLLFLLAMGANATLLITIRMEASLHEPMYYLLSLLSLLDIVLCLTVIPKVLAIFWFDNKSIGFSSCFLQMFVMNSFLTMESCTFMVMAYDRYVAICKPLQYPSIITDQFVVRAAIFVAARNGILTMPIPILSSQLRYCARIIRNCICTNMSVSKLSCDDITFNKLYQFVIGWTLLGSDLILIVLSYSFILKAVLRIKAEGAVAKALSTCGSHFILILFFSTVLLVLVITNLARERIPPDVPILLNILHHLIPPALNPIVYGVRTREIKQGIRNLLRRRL
Sequence of UniProt Q8VF06 (Q8VF06 as listed by the source): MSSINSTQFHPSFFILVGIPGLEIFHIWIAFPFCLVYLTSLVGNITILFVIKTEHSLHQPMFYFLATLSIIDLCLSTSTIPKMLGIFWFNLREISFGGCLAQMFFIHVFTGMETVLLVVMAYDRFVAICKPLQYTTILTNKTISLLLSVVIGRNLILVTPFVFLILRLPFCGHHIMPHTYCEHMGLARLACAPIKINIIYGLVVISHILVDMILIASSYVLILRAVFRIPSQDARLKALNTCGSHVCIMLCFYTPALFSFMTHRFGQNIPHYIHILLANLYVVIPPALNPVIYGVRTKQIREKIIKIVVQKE
Sequence of UniProt Q8VG28 (Q8VG28 as listed by the source): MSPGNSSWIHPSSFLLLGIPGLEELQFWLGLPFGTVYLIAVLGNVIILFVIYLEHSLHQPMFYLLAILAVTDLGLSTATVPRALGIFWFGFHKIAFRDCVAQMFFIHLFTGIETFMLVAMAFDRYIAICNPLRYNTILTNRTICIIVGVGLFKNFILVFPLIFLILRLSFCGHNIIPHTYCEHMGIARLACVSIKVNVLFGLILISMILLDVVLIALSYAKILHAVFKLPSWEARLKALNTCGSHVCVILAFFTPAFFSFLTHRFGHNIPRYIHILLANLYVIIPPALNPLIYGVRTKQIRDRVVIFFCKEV

CSSC
inactive: [1] | [2] | [3] | [4] | [5] | [6] | [7]

O=CC=Cc1ccccc1
inactive: [1] | [2] | [3] | [4] | [5] | [6] | [7]

CCC1CCC(=O)O1 (configuration not stated)
inactive: [8] | [9] | [11] | [12] | [3] | [13] | [14] | [6] | [15] | [16]
active: [10]

COc1ccc(C=O)cc1
inactive: [1] | [2] | [3] | [4] | [5] | [6] | [7]

Cc1ccc(OC(=O)Cc2ccccc2)cc1
inactive: [1] | [2] | [3] | [4] | [5] | [6] | [7]

C=CCOC(=O)Cc1ccccc1
active: [10] | [13] | [14]
not listed: [17] | [18] | [19] | [20]
inactive: all other assays above

Oc1ccccc1Br
inactive: [1] | [2] | [3] | [4] | [5] | [6] | [7]

O=Cc1ccccc1
inactive: [1] | [2] | [3] | [4] | [5] | [6] | [7]

O=C(O)CCCCCCCBr
active: [17] | [20]
inactive: [18] | [19]

C=CCc1ccccc1
inactive: [9] | [10] | [11] | [12] | [3] | [13] | [14] | [6] | [15] | [16]
active: [8]

CCCCCCC(Br)C(=O)O (configuration not stated)
inactive: [1] | [2] | [3] | [4] | [5] | [7]
active: [6]

CCCCC(Br)C(=O)O (configuration not stated)
inactive: [1] | [2] | [3] | [4] | [5] | [6] | [7]

C=C(C)C1CC=C(C=O)CC1 (configuration not stated)
inactive: [1] | [2] | [3] | [4] | [5] | [6] | [7]

O=c1cc(O)c2ccccc2o1
active: [15]
not listed: [17] | [18] | [19] | [20]
inactive: all other assays above

CC(C=O)Cc1ccc2c(c1)OCO2 (configuration not stated)
inactive: [1] | [2] | [3] | [4] | [5] | [6] | [7]

O=Cc1ccc2c(c1)OCO2
inactive: [1] | [2] | [3] | [4] | [5] | [6] | [7]

OCc1ccc2c(c1)OCO2
inactive: [1] | [2] | [3] | [4] | [5] | [6] | [7]
